Calls of active or inactive are those of the source. The calls are words filed in the database; no cut-off is given here.
Experiments:
[1] = test system: Mus musculus; assay: Analgesic activity against acetic acid induced writhing test in mouse after peroral administration; assay type: functional
[2] = test system: Rattus norvegicus; assay: Anti-arthritis activity against adjuvant-induced arthritis in rats after peroral administration; assay type: functional
How it was run: (§1)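 Groups of five male Lewis rats, 40–50 days old, given intraplantar injection in right hind paw of 0.6 mg Mycobacterium butyricum in 0.1 mL Bayol 55. Drug given in food from adjuvant day to day 17. Injected and noninjected hind paw volumes measured day 17 against normal controls. ED50 by least-squares curve fitting or Litchfield–Wilcoxon probit.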

[3] = species on record: Rattus norvegicus; assay: Antiarthritis activity against adjuvant-induced arthritis in rats; assay type: functional; how it was run: as §1
[4] = test system: Rattus norvegicus; assay: Antiinflammatory activity against carrageenan-induced foot edema in rat after peroral administration at 25 mg/kg; IA=Inactive; assay type: functional, organism-based; set-up: dose 25 mg/kg
[5] = Mus musculus, po, read-out: ED50
[6] = Rattus norvegicus, po, read-out: ED50

| SMILES | ED50 [1, 5] [mg/kg] | other results |
| --- | --- | --- |
| CC(C)c1nc2c(C(F)(F)F)cccc2c(O)c1C(=O)Nc1nccs1 | 5 | – |
| O=C(Nc1nccs1)c1cnc2c(Cl)cccc2c1O | 100 | – |
| O=C(Nc1nccs1)c1c(C(F)(F)F)nc2c(Cl)ccc(C(F)(F)F)c2c1O | > 50 | – |
| O=C(Nc1nccs1)c1c(C(Cl)Cl)nc2ccc(Cl)cc2c1O | 25 | – |
| CCC(OC(=O)c1cccnc1)c1nc2c(C(F)(F)F)cccc2c(O)c1C(=O)Nc1nccs1 (centres undefined) | > 20 | ED50 [2, 6]: > 1 mg/kg |
| O=C(Nc1ncco1)c1cnc2c(C(F)(F)F)cccc2c1O | > 100 | – |
| O=C(Nc1nccs1)c1c(C(F)(F)F)nc2ccc(Cl)cc2c1O | > 25 | – |
| O=C(Nc1ccccc1)c1cnc2c(C(F)(F)F)cccc2c1O | > 50 | – |
| O=C(Nc1nccs1)c1c(C(F)(F)F)nc2ccc(C(F)(F)F)cc2c1O | 100 | – |
| CCCC(=O)OC(CC)c1nc2c(C(F)(F)F)cccc2c(O)c1C(=O)Nc1nccs1 (centres undefined) | 4 | ED50 [2, 6]: 1.3 mg/kg |
| CC(C)C(O)c1nc2c(C(F)(F)F)cccc2c(O)c1C(=O)Nc1nccs1 (centres undefined) | 20 | ED50 [3]: 0.4 mg/kg |
| O=C(Nc1nccs1)c1c(C(F)(F)F)nc2c(SC(F)(F)F)cccc2c1O | 4 | – |
| CC(O)c1nc2c(C(F)(F)F)cccc2c(O)c1C(=O)Nc1nccs1 (centres undefined) | 1.2 | ED50 [3]: ≥ 5 mg/kg |
| O=C(Nc1nccs1)c1c(C(F)(F)F)nc2cc(Cl)ccc2c1O | > 25 | – |
| O=C(Nc1ccccn1)c1c(C(Cl)Cl)nc2c(C(F)(F)F)cccc2c1O | 20 | – |
| CC(C)[C@H](N)c1nc2c(C(F)(F)F)cccc2c(O)c1C(=O)Nc1nccs1 | > 100 | ED50 [2, 6]: ≥ 5 mg/kg |
| O=C(Nc1nccs1)c1cnc2c(SC(F)(F)F)cccc2c1O | > 50 | – |
| O=C(Nc1nccs1)c1c(C(Cl)Cl)nc2cc(Cl)ccc2c1O | > 100 | – |
| O=C(Nc1ncccn1)c1cnc2c(C(F)(F)F)cccc2c1O | 50 | – |
| COc1ccc2nc(C(F)(F)F)c(C(=O)Nc3nccs3)c(O)c2c1 | 30 | – |
| O=C(Nc1nccs1)c1c(C(F)(F)F)nc2c(Cl)cccc2c1O | 2 | – |
| Cn1ccnc1NC(=O)c1c(C(Cl)Cl)nc2c(C(F)(F)F)cccc2c1O | > 25 | ED50 [4]: inactive |
| Cc1nc2c(C(F)(F)F)cccc2c(O)c1C(=O)Nc1nccs1 | 4 | – |
| COc1cccc2c(O)c(C(=O)Nc3nccs3)cnc12 | > 50 | – |
| O=C(Nc1nccs1)c1cnc2ccccc2c1O | > 10 | – |
| O=C(NC1=NCCS1)c1cnc2c(C(F)(F)F)cccc2c1O | 15 | – |
| Cc1nc2c(C(F)(F)F)cccc2c(O)c1C(=O)Nc1ccccn1 | 5 | – |

| SMILES | ED50 [1, 5] [mg/kg] | other results |
| --- | --- | --- |
| CC(O)c1nc2c(C(F)(F)F)cccc2c(O)c1C(=O)Nc1ccccn1 (centres undefined) | > 50 | – |
| O=C(Nc1ncco1)c1c(C(F)(F)F)nc2c(C(F)(F)F)cccc2c1O | > 100 | – |
| C[C@H](N)c1nc2c(C(F)(F)F)cccc2c(O)c1C(=O)Nc1nccs1 | 30 | ED50 [2, 6]: 7 mg/kg |
| CCC(=O)OC(CC)c1nc2c(C(F)(F)F)cccc2c(O)c1C(=O)Nc1nccs1 (stereo in doubt; 104) | – | ED50 [1]: 15 mg/kg; ED50 [2]: 0.6 mg/kg |
| O=C(Nc1ncco1)c1c(C(Cl)Cl)nc2c(C(F)(F)F)cccc2c1O | > 25 | ED50 [4]: inactive |
| O=C(Nc1nccs1)c1cnc2cc(C(F)(F)F)ccc2c1O | 100 | – |
| Cc1cc(NC(=O)c2c(C(F)(F)F)nc3c(C(F)(F)F)cccc3c2O)no1 | > 50 | – |
| O=C(Nc1nccs1)c1c(C(F)(F)F)nc2cc(C(F)(F)F)ccc2c1O | 5 | – |
| Cn1nccc1NC(=O)c1cnc2c(C(F)(F)F)cccc2c1O | 50 | – |
| O=C(Nn1ccnn1)c1cnc2c(C(F)(F)F)cccc2c1O | > 50 | – |
| O=C(Nc1nccs1)c1c(C(F)(F)F)nc2c(F)cccc2c1O | 5 | – |
| CCC(OC(=O)c1ccccc1)c1nc2c(C(F)(F)F)cccc2c(O)c1C(=O)Nc1nccs1 (centres undefined) | > 100 | ED50 [2, 6]: > 5 mg/kg |
| CC(=O)OC(c1nc2c(C(F)(F)F)cccc2c(O)c1C(=O)Nc1nccs1)C(C)C (centres undefined) | > 100 | ED50 [2, 6]: ≥ 5 mg/kg |
| CCc1nc2c(C(F)(F)F)cccc2c(O)c1C(=O)Nc1nccn1C | 50 | – |
| Cn1ccnc1NC(=O)c1cnc2c(C(F)(F)F)cccc2c1O | 16 | – |
| CC(C)Cc1nc2c(C(F)(F)F)cccc2c(O)c1C(=O)Nc1nccs1 | 30 | – |
| CCc1nc2c(C(F)(F)F)cccc2c(O)c1C(=O)Nc1cc(C)on1 | > 50 | – |
| O=C(Nc1nccs1)c1cnc2ccc(Cl)cc2c1O | 50 | – |
| O=C(NC1CCCCC1)c1cnc2c(C(F)(F)F)cccc2c1O | > 50 | – |
| O=C(Nc1ncc[nH]1)c1cnc2c(C(F)(F)F)cccc2c1O | 18 | – |
| CCC(O)c1nc2c(C(F)(F)F)cccc2c(O)c1C(=O)Nc1nccs1 (stereo in doubt; 91) | – | ED50 [1]: 1.8 mg/kg; ED50 [2]: 0.5 mg/kg |
| CCCc1nc2c(C(F)(F)F)cccc2c(O)c1C(=O)Nc1nccs1 | 15 | – |
| CCc1nc2c(C(F)(F)F)cccc2c(O)c1C(=O)Nc1nccs1 | 3 | – |
| O=C(Nc1nccs1)c1c(C(Cl)Cl)nc2ccccc2c1O | > 25 | – |
| CC(C)(C)c1nc2c(C(F)(F)F)cccc2c(O)c1C(=O)Nc1nccs1 | > 100 | – |
| CCc1nc2c(C(F)(F)F)cccc2c(O)c1C(=O)Nc1ncco1 | 15 | – |
| O=C(Nc1nccs1)c1c(C(Cl)Cl)nc2c(F)cccc2c1O | 25 | ED50 [4]: inactive |

| SMILES | ED50 [1, 5] [mg/kg] | other results |
| --- | --- | --- |
| O=C(Nc1nccs1)c1c(C(Cl)Cl)nc2c(Cl)cccc2c1O | 25 | ED50 [4]: inactive |
| CCC(OC(=O)/C=C/c1ccccc1)c1nc2c(C(F)(F)F)cccc2c(O)c1C(=O)Nc1nccs1 (centres undefined) | > 100 | ED50 [2, 6]: 10 mg/kg |
| O=C(Nc1ccccn1)c1cnc2c(C(F)(F)F)cccc2c1O | > 50 | – |
| CC(C)c1ccc2ncc(C(=O)Nc3nccs3)c(O)c2c1 | 25 | – |
| O=C(Nc1ccccn1)c1c(C(F)(F)F)nc2c(C(F)(F)F)cccc2c1O | > 20 | – |
| O=C(Nc1nccs1)c1cnc2c(OC(F)(F)F)cccc2c1O | > 50 | – |
| CC(C)C(O)c1nc2c(C(F)(F)F)cccc2c(O)c1C(=O)Nc1ccccn1 (centres undefined) | > 50 | ED50 [2, 6]: 5 mg/kg |
| CCC(=O)OC(c1nc2c(C(F)(F)F)cccc2c(O)c1C(=O)Nc1nccs1)C(C)C (centres undefined) | > 100 | ED50 [2, 6]: ≥ 5 mg/kg |
| CC(Cl)c1nc2c(C(F)(F)F)cccc2c(O)c1C(=O)Nc1nccs1 (centres undefined) | – | ED50 ([1]; read-out: ED50): 25 mg/kg |
| CC(O)c1nc2ccccc2c(O)c1C(=O)Nc1nccs1 (centres undefined) | > 100 | ED50 [2, 6]: > 5 mg/kg |
| CCc1nc2c(C(F)(F)F)cccc2c(O)c1C(=O)Nc1ccccn1 | 18 | – |
| CCC(=O)OC(CC)c1nc2c(C(F)(F)F)cccc2c(O)c1C(=O)Nc1nccs1 (stereo in doubt; 103) | – | ED50 [1]: >50 mg/kg; ED50 [2]: >5 mg/kg |
| CCC(OC(=O)C(C)(C)C)c1nc2c(C(F)(F)F)cccc2c(O)c1C(=O)Nc1nccs1 (centres undefined) | – | ED50 [2, 6]: 15 mg/kg |
| CC[C@H](NC(C)=O)c1nc2c(C(F)(F)F)cccc2c(O)c1C(=O)Nc1nccs1 | 5 | ED50 [2, 6]: 1.5 mg/kg |
| O=C(Nc1nccs1)c1cnc2ccc(C(F)(F)F)cc2c1O | 40 | – |
| O=C(Nc1nccs1)c1c(C(F)(F)C(F)(F)F)nc2c(C(F)(F)F)cccc2c1O | 20 | – |
| O=C(Nc1nccs1)c1c(C(F)(F)F)nc2c([S+]([O-])C(F)(F)F)cccc2c1O (centres undefined) | 20 | – |
| O=C(Nc1nccs1)c1c(CCl)nc2c(C(F)(F)F)cccc2c1O | 25 | ED50 [4]: inactive |
| CCCC(O)c1nc2c(C(F)(F)F)cccc2c(O)c1C(=O)Nc1nccs1 (centres undefined) | 20 | ED50 [3]: ≥ 20 mg/kg |
| O=C(Nc1nccs1)c1c(C(F)(F)F)nc2ccccc2c1O | 8 | – |
| CCC(O)c1nc2c(C(F)(F)F)cccc2c(O)c1C(=O)Nc1ccccn1 (centres undefined) | 20 | ED50 [2, 6]: ≥ 15 mg/kg |
| O=C(Nc1nc2ccccc2s1)c1c(C(Cl)Cl)nc2c(C(F)(F)F)cccc2c1O | > 25 | ED50 [4]: inactive |
| O=C(Nc1nccs1)c1c(C(F)(F)F)nc2cccc(C(F)(F)F)c2c1O | 20 | – |
| CCC(O)c1nc2c(C(F)(F)F)cccc2c(O)c1C(=O)Nc1nccs1 (stereo in doubt; 90) | – | ED50 [1]: >20 mg/kg; ED50 [2]: >5 mg/kg |
| O=C(Nc1nccs1)c1c(C(F)F)nc2c(C(F)(F)F)cccc2c1O | 5 | – |

— ChEMBL document CHEMBL1124161, “4-Hydroxy-3-quinolinecarboxamides with antiarthritic and analgesic activities” (J Med Chem, 1988)
